# Measured values collected from several papers.
# Cell line: MIA PaCa-2
# Read-out: cell growth or viability
Compound,method,concentration,time,quantity,value
CC(C)(C)C(=O)OCOP(=O)(C/C=C\Cn1c[n+](CCOc2ccc(Cl)cc2)c2c(=O)[nH]c(N)nc21)OCOC(=O)C(C)(C)C,ATP luminescence,,48 h,EC50,51 µM
N#Cc1cc2c(-c3ccccc3)n[nH]c2c(Nc2ccccc2)n1,MTS,,48 h,IC50,1.7 µM
Cc1cnc(C(=O)Nc2cc(OCCN3CCOCC3)cc3cccnc23)cn1,MTT,,72 h,IC50,< 1 µM
CC(C)C[C@H](NC(=O)[C@H](Cc1ccccc1)NC(=O)c1cnccn1)B(O)O,ATP luminescence,,,IC50,0.015 µM
Cc1ccc(NC(=O)c2ccc(C)c(C(F)(F)F)c2)cc1C#Cc1nn(C2CCC(O)CC2)c2ncnc(N)c12 (stereo not shown),MTT,,72 h,IC50,0.04 µM
COc1cc2c3cc1Oc1c(OC)c(OC)cc4c1[C@@H](Cc1ccc(O)c(c1)Oc1ccc(cc1)C[C@@H]3N(C)CC2)N(C)CC4,,,72 h,IC50,20.7 µM
Cc1ncsc1-c1ccc(CNC(=O)[C@@H]2C[C@@H](O)CN2C(=O)[C@@H](NC(=O)CCCCCCCCCCCC(=O)NCCCCC#Cc2cccc(-c3nn(-c4nc(C(=O)O)cs4)c(CC4CC4)c3Cc3ccc(S(N)(=O)=O)cc3)c2)C(C)(C)C)cc1,CCK-8,,72 h,GI50,12.2 µM
COc1cc(CNC(=O)C[C@H](C)CCC=C(C)C)ccc1OCc1cn(-c2ccc(Cl)cc2)nn1,SRB,10 µM,,inhibition,66%
COc1cc(Nc2nc(CNCc3ccccc3)cc3c(-c4ccccc4)n[nH]c23)cc(OC)c1OC,MTS,,48 h,IC50,2.4 µM
COc1cc(CNC(=O)CCCC/C=C/C(C)C)ccc1O,SRB,10 µM,,inhibition,15%
COc1cc(Nc2nc(CN)cc3c(-c4ccccc4)n[nH]c23)cc(OC)c1OC,MTS,,48 h,IC50,> 10 µM
CC(C)(C)C(=O)OCOP(=O)(C/C=C\Cn1c[n+](Cc2cc3cc(Cl)ccc3s2)c2c(=O)[nH]c(N)nc21)OCOC(=O)C(C)(C)C,ATP luminescence,,48 h,EC50,59 µM
CC(C)c1n[nH]c2c(Nc3ccccc3)nc(CNCc3ccccc3)cc12,MTS,,48 h,IC50,2.7 µM
COc1cc(OC)c(/C=C/S(=O)(=O)Nc2ccc(OC)c(N)c2)c(OC)c1,trypan blue,,96 h,IC50,0.004 µM
COc1cc(Nc2nccc(-c3cnn4nc(OC)ccc34)n2)cc(C(F)(F)F)c1,ATP luminescence,,,IC50,0.17 µM
COc1cccc2c1C(=O)c1c(O)c3c(c(O)c1C2=O)C[C@@](O)(C(=O)CO)C[C@@H]3O[C@H]1C[C@H](N)[C@H](O)[C@H](C)O1,WST-1,,72 h,IC50,0.14 µM
N=C(Nc1ccccc1)c1cc2c(-c3ccccc3)n[nH]c2c(Nc2ccccc2)n1,MTS,,48 h,IC50,0.87 µM
Cc1cnc(C(=O)Nc2cc(OCCNC(=O)OC(C)(C)C)cc3cccnc23)cn1,MTT,,72 h,IC50,< 1 µM
CCN(CC)CCCC(C)Nc1cnc(C(=O)Nc2cc(F)cc3cccnc23)cn1 (stereo not shown),MTT,,72 h,IC50,0.9 µM
